Test results as given in publication PMC7184531 (Heliyon, 2020).
pIC50: −log10 of the molar value. Read-outs that look alike come from different tables or passages of the source.

Tests used:
[1] = target: α-Glucosidase from Saccharomyces cerevisiae; assay: α-Glucosidase inhibitory assay; format: biochemical; conditions: for pIC50: read-out: α-glucosidase inhibition (IC50)
Cytotoxicity analysis = format: cell-based; conditions: mouse, 3T3-L1 cells
Method in brief: (§1)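 3T3-L1 cells grown in high-glucose DMEM with 10% FBS and 2 mM glutamine at 37 °C, 5% CO2. Seeded at 1 × 10^4 cells per well with 30 nM insulin in detection medium for 24–48 h. Test compound at 0.01–1000 μg/mL for 72 h. Then MTT (0.5 mg/mL in phosphate buffer) for 4 h, DMSO solubilisation, A570. % viability reported as mean of triplicates ± SD.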

3T3-L1 cells [2] = assay: Glucose consumption assay in 3T3-L1 cells; format: cell-based; conditions: Mus musculus
3T3-L1 cells [3] = assay: Cytotoxicity analysis; format: cell-based; conditions: for % cell viability: MTT assay, 72 h
Method in brief: as §1

[4] = 3T3-L1, read-out: glucose consumption (IC50, μM)

| Compound | pIC50 [1] | viability at 72 h (Cytotoxicity analysis) [%] | IC50 (3T3-L1 cells [2]; [4]) [µM] | further results |
| --- | --- | --- | --- | --- |
| O=c1c2cc(O)ccc2oc2cccc(O)c12 [Compound 3, 1,7-dihydroxyxanthone] | < 4.00 | 105 |  |  |
| COc1ccc2oc3cccc(O)c3c(=O)c2c1 [Compound 4, 1-hydroxyl-7 methoxyxanthone] | < 4.00 | 102 | 23.2 |  |
| CC(C)=CCC/C(C)=C/Cc1c(O)cc2oc3c(O)cccc3c(=O)c2c1O [Compound 5, mangostinone] | < 4.00 | 93.1 | 16 |  |
| cowanol [Compound 7] | 4.74 |  |  | % cell viability (3T3-L1 cells [3]): 100.9% |
| C[C@H]1O[C@H](O[C@H]2[C@H](O)[C@@H](O)[C@@H](O[C@H]3[C@H](O)[C@@H](O)C(O)O[C@@H]3CO)O[C@@H]2CO)[C@H](O)[C@@H](O)[C@@H]1N[C@H]1C=C(CO)[C@@H](O)[C@H](O)[C@H]1O (stereo partly drawn) [Acarbose, reference compound] |  |  |  | % inhibition at 200 μg/mL (α-glucosidase) ([1]; final concentration of 200 μg/mL): 98.9% |
| C[C@H]1C(=O)CC[C@@H]2[C@]1(C)CC[C@H]1[C@@]2(C)CC[C@@]2(C)[C@@H]3CC(C)(C)CC[C@]3(C)CC[C@]12C [Compound 9, friedelin] | < 4.00 | 101 | 18.5 |  |
| CN(C)C(=N)N=C(N)N [Metformin, reference compound] |  | 99.7 | 45.4 | IC50 (3T3-L1 cells [2]; 3T3-L1, read-out: glucose consumption (IC50, μg/mL)): 6.3 µg/mL |
| guttiferone I [Compound 2] | 4.88 |  |  | toxicity to cells (in words) (3T3-L1 cells [3]): without causing toxicity to cells; % cell viability (3T3-L1 cells [3]): 98.7%; toxicity to cells (in words) (3T3-L1 cells [3]; listed as Guttiferone I): without causing toxic effects |
